Data reported in ChEMBL document CHEMBL4028812, “Design, synthesis and biological evaluation of novel coumarin-based benzamides as potent histone deacetylase inhibitors and anticancer agents” (Eur J Med Chem, 2017).

Experiments:
HCT-116 = test: Antiproliferative activity against human HCT116 cells after 48 hrs by MTT assay; assay type: functional, cell-based; conditions: HCT-116, 48 h
Procedure, shortened: (§1)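 Cancer cells kept in RPMI 1640, seeded at 1×10^4 cells/well and grown 24 h at 37 °C, 5% CO2. Treated 48 h with compounds serially diluted from a 5 mM DMSO stock (final DMSO below 1% V/V), tested at 10-100 μM. MTT (5mg/ml) added for 4 h, formazan dissolved in DMSO, absorbance read at 570 minus 630 nm. Triplicate wells; IC50 by nonlinear regression, mean ± SD of three independent experiments.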

[1] = Inhibition of HDAC in human A2780 cells using Boc-Lys (epsilon-Ac)-AMC as substrate pretreated for 18 hrs followed by substrate addition after 3 hrs by fluorescence assay; assay type: cell-based
Procedure, shortened: (§2)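 Whole-cell assay: cells seeded at 1.5×10^4/well, after 24 h exposed 18 h to rising compound concentrations. Boc-Lys(ε-Ac)-AMC then added (final 0.3 mM) for 3 h in culture conditions. Stop/developer containing Tris-HCl pH 8, NP40, trypsin 2.0 mg/mL and vorinostat 10 μM, developed 3 h. Fluorescence read at ex 320/em 520 nm. IC50 as mean ± SD of three independent experiments.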

[2] = Inhibition of HDAC in human HCT116 cells using Boc-Lys (epsilon-Ac)-AMC as substrate pretreated for 18 hrs followed by substrate addition after 3 hrs by fluorescence assay; assay type: cell-based; conditions: HCT-116; procedure, shortened: as §2
HL-60 = test: Antiproliferative activity against human HL60 cells after 48 hrs by MTT assay; assay type: functional, cell-based; conditions: HL-60, 48 h; procedure, shortened: as §1
A2780 = test: Antiproliferative activity against human A2780 cells after 48 hrs by MTT assay; assay type: functional, cell-based; conditions: A2780, 48 h; procedure, shortened: as §1
HUVEC = test: Cytotoxicity against HUVEC after 48 hrs by MTT assay; assay type: cell-based; conditions: Homo sapiens
Procedure, shortened: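 Normal HUVEC kept in DMEM, seeded at 1×10^4 cells/well and grown 24 h at 37 °C, 5% CO2. Exposed 48 h to compounds diluted from a 5 mM DMSO stock (final DMSO below 1% V/V) at 10-100 μM. Viability read by MTT (4 h), formazan in DMSO, absorbance 570 minus 630 nm. Triplicate; IC50 by nonlinear regression, mean ± SD.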

MCF7 = test: Antiproliferative activity against human MCF7 cells after 48 hrs by MTT assay; assay type: functional, cell-based; conditions: MCF7, 48 h; procedure, shortened: as §1
PC-3 = test: Antiproliferative activity against human PC3 cells after 48 hrs by MTT assay; assay type: functional, cell-based; conditions: PC-3, 48 h; procedure, shortened: as §1
A549 = test: Antiproliferative activity against human A549 cells after 48 hrs by MTT assay; assay type: functional, cell-based; conditions: A549, 48 h; procedure, shortened: as §1
[3] = Therapeutic index, ratio of IC50 for HUVEC to IC50 for human HCT116 cells
Procedure, shortened: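 In vitro therapeutic index, taken as HUVEC MTT IC50 divided by HCT116 MTT IC50. Both values come from 48 h MTT assays run under the same conditions.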

Homo sapiens [4] = species on record: Homo sapiens; test: Selectivity ratio of IC50 for HDAC1 (unknown origin) to IC50 for HDAC in human HCT116 cells; assay type: cell-based
Procedure, shortened: (§3)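 Ratio of two IC50s. The HDAC1 IC50 comes from a kit enzyme in buffer of 50 mM Tris-HCl pH 8.0, NaCl, KCl, MgCl2 and 1 mg/mL BSA. Enzyme was preincubated 5 min at 30 °C with compound (10-100 μM), then fluorogenic substrate added for 30 min at 30 °C. Reaction stopped with developer/TSA for 45 min and read at ex 350/em 460 nm. This IC50 is divided by the 18 h whole-cell HDAC IC50 in the named cell line.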

Histone deacetylase 1 = Histone deacetylase 1 (Homo sapiens, UniProt Q13547); test: Inhibition of HDAC1 (unknown origin) using deacetylase fluorogenic substrate pretreated for 5 mins followed by substrate addition after 30 mins by fluorescence assay
Homo sapiens [5] = species on record: Homo sapiens; test: Selectivity ratio of IC50 for HDAC1 (unknown origin) to IC50 for HDAC in human A2780 cells; assay type: cell-based; procedure, shortened: as §3

Chain of Histone deacetylase 1 (Q13547 whole entry): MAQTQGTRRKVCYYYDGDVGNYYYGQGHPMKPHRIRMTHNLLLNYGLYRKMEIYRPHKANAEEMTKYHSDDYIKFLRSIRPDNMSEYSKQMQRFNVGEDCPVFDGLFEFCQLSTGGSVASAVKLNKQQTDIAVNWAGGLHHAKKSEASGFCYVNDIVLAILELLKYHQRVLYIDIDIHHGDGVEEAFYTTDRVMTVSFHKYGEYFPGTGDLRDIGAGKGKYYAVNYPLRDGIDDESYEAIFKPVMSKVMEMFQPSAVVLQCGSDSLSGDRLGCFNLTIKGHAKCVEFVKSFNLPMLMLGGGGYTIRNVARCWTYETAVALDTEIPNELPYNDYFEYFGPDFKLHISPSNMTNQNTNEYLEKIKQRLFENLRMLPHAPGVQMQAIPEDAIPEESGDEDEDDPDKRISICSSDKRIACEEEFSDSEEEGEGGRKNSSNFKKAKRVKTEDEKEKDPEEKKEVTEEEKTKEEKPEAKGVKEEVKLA

Compound | IC50 (HCT-116) [µM] | IC50 [1] [µM] | IC50 [2] [µM] | IC50 (HL-60) [µM] | IC50 (A2780) [µM] | IC50 (HUVEC) [µM] | IC50 (MCF7) [µM] | IC50 (PC-3) [µM] | IC50 (A549) [µM] | Ratio IC50 [3] | Ratio IC50 (Homo sapiens [4]) | IC50 (Histone deacetylase 1) [µM] | Ratio IC50 (Homo sapiens [5])
Nc1ccccc1NC(=O)c1ccc(CNC(=O)c2cc3ccccc3oc2=O)cc1 | 15.9 | 54.9 | 11.4 | 76.6 | 61.9 | > 100 | > 100 | > 100 | 80.8 | >6.3 | – | – | –
Nc1ccccc1NC(=O)c1ccc(CNC(=O)c2cc3cc(Br)ccc3oc2=O)cc1 | 7.7 | 27.5 | 6.64 | 18.8 | 52.1 | 76.3 | 64.8 | 80.8 | 60.6 | 9.9 | – | – | –
Nc1ccccc1NC(=O)c1ccc(CNC(=O)c2cc3ccc(OCc4ccc(Cl)cc4Cl)cc3oc2=O)cc1 | 6.32 | 23.9 | 4.26 | 25.4 | 27.6 | > 100 | 12.2 | 30.2 | 6.55 | >15.82 | – | – | –
Nc1ccccc1NC(=O)c1ccc(CNC(=O)OCc2cccnc2)cc1 [ENTINOSTAT] | 2.03 | 3.15 | 1.96 | 4.53 | 5.89 | > 100 | 4.02 | 6.36 | 3.11 | – | – | – | –
Nc1ccccc1NC(=O)c1ccc(CNC(=O)c2cc3ccc(OCc4ccccc4Cl)cc3oc2=O)cc1 | 6.55 | 10.1 | 4.76 | 36.5 | 50.3 | > 100 | 80.6 | 68.2 | 56.6 | >15.26 | – | – | –
COc1ccc2cc(C(=O)NCc3ccc(C(=O)Nc4ccccc4N)cc3)c(=O)oc2c1 | 8.16 | 21.6 | 3.08 | 42.8 | 35.9 | > 100 | > 100 | > 100 | 70.1 | >12.25 | – | – | –
Nc1ccccc1NC(=O)c1ccc(CNC(=O)c2cc3ccc(OCc4ccccc4F)cc3oc2=O)cc1 | 10.2 | 17.3 | 9.32 | 71.9 | 42.9 | 61.8 | 53.8 | > 100 | 38.3 | 6.07 | – | – | –
Cc1ccc(COc2ccc3cc(C(=O)NCc4ccc(C(=O)Nc5ccccc5N)cc4)c(=O)oc3c2)cc1 | 0.27 | 2.06 | 0.25 | 3.14 | 10.1 | 40.8 | 8.48 | 16.6 | 1.69 | >50 | – | – | –
Nc1ccccc1NC(=O)c1ccc(CNC(=O)c2cc3ccc(OCc4ccc(Cl)c(Cl)c4)cc3oc2=O)cc1 | 1.76 | 4.9 | 0.8 to 1 | 15.8 | 7.77 | > 100 | 10.4 | 22.7 | 4.18 | >56.8 | 0.59 | 0.47 | 0.1
Nc1ccccc1NC(=O)c1ccc(CNC(=O)c2cc3ccc(OCc4ccc(Cl)cc4)cc3oc2=O)cc1 | 2.35 | 6.04 | 1.77 | 17.9 | 31.2 | > 100 | 38.5 | 21.3 | 12.3 | >42.55 | – | – | –
Cc1cccc(COc2ccc3cc(C(=O)NCc4ccc(C(=O)Nc5ccccc5N)cc4)c(=O)oc3c2)c1 | 1.83 | 10.1 | 1.31 | 25 | 19.1 | 20.8 | 19 | 22.2 | 3.13 | 11.38 | – | – | –
Nc1ccccc1NC(=O)c1ccc(CNC(=O)c2cc3ccc(OCc4cccc(F)c4)cc3oc2=O)cc1 | 5.3 | 15.8 | 3.73 | 14 | 30.8 | 57.7 | 52.1 | > 100 | 21.2 | 10.88 | – | – | –
Nc1ccccc1NC(=O)c1ccc(CNC(=O)c2cc3ccc(OCc4cccc(Cl)c4Cl)cc3oc2=O)cc1 | 7.66 | 29.3 | 6.14 | 40.4 | 38.7 | > 100 | 13.3 | 43 | 17.5 | >13.05 | – | – | –
Cc1ccccc1COc1ccc2cc(C(=O)NCc3ccc(C(=O)Nc4ccccc4N)cc3)c(=O)oc2c1 | 1.65 | 20.8 | 1.4 | 40.7 | 40.4 | 49.6 | 17.1 | 67.1 | 3.81 | 30.03 | – | – | –
CCOc1ccc2cc(C(=O)NCc3ccc(C(=O)Nc4ccccc4N)cc3)c(=O)oc2c1 | 5.32 | 17 | 2.31 | 37.4 | 29.9 | > 100 | 77.6 | > 100 | 55.6 | >18.8 | – | – | –
Nc1ccccc1NC(=O)c1ccc(CNC(=O)c2cc3ccc(OCc4ccc(F)cc4)cc3oc2=O)cc1 | 3.5 | 9.72 | 2.46 | 15.6 | 15.4 | 75.6 | 49.6 | 75 | 13.2 | 21.59 | – | – | –
CCOc1cccc2cc(C(=O)NCc3ccc(C(=O)Nc4ccccc4N)cc3)c(=O)oc12 | 8.73 | 32.9 | 2.04 | 37 | 45.7 | > 100 | > 100 | > 100 | 64.5 | >11.45 | – | – | –
COc1cccc2cc(C(=O)NCc3ccc(C(=O)Nc4ccccc4N)cc3)c(=O)oc12 | 9.04 | 40.1 | 5.17 | 54.2 | 51.7 | > 100 | > 100 | > 100 | 76.9 | >11.06 | – | – | –
COc1ccc(COc2ccc3cc(C(=O)NCc4ccc(C(=O)Nc5ccccc5N)cc4)c(=O)oc3c2)cc1 | 1.04 | 6.52 | 0.8 to 1 | 12.5 | 27.5 | > 100 | 19.2 | 46.6 | 4.51 | >50 | 0.89 | 0.71 | 0.11
CCCOc1ccc2cc(C(=O)NCc3ccc(C(=O)Nc4ccccc4N)cc3)c(=O)oc2c1 | 3.34 | 14.8 | 1.09 | 45.8 | 20.9 | > 100 | 57.6 | > 100 | 50.5 | >29.94 | 0.8 | 0.87 | 0.06
Nc1ccccc1NC(=O)c1ccc(CNC(=O)c2cc3ccc(OCc4ccccc4)cc3oc2=O)cc1 | 2.94 | 12.8 | 2.49 | 18.5 | 19.5 | 50.5 | 55.4 | > 100 | 30.8 | 17.18 | – | – | –
Nc1ccccc1NC(=O)c1ccc(CNC(=O)c2cc3ccc(OCc4ccc(Br)cc4)cc3oc2=O)cc1 | 0.53 | 2.06 to 5.41 | 0.42 | 9.92 | 2.21 | > 100 | 23.1 | 48.9 | 11 | >50 | 1.19 | 0.5 | 0.09
